Data taken from ChEMBL document CHEMBL1123779, “Modifications of primaquine as antimalarials. 4. 5-Alkoxy derivatives of primaquine” (J Med Chem, 1987).

Columns and labels:
[1] = system: Plasmodium cynomolgi; test: Cures in Plasmodium cynomolgi infected Rhesus monkeys (Macaca mulatta) on 0.1 mg/kg/day after 7 days (x7); cured 0 of 2; assay type: functional
[2] = system: Mus musculus; test: Suppressive blood schizonticidal antimalarial activity evaluated in the trophozoite-induced Plasmodium berghei infection in mice (Mus musculus) at a dose 80 mg/kg given as no. of cures; assay type: functional
Summary of the method: (§1)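 Run at the Rane Laboratory with blood-induced P. berghei infections in mice, five animals per group. A cure is a mouse surviving to 60 days postinfection. Deaths before day 6 are recorded separately as toxic deaths. Activity is scored from the increase in mean survival time over untreated controls, and counts as active when treated MST is more than twice control MST.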

[3] = system: Mus musculus; test: Suppressive blood schizonticidal antimalarial activity evaluated in the trophozoite-induced Plasmodium berghei infection in mice (Mus musculus) at a dose 160 mg/kg given as no. of toxic deaths; assay type: functional
Summary of the method: (§2)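 Rane Laboratory mouse test with blood-induced P. berghei infection, five mice per group. Toxic deaths are deaths occurring before the 6th day postinfection.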

[4] = system: Plasmodium cynomolgi; test: Cures in Plasmodium cynomolgi infected Rhesus monkeys (Macaca mulatta) on 1 mg/kg/day after 7 days; cured 2 of 2; assay type: functional
[5] = system: Mus musculus; test: Suppressive blood schizonticidal antimalarial activity evaluated in the trophozoite-induced Plasmodium berghei infection in mice (Mus musculus) at a dose 20 mg/kg given as no. of cures; assay type: functional; summary of the method: as §1
[6] = system: Mus musculus; test: Suppressive blood schizonticidal antimalarial activity evaluated in the trophozoite-induced Plasmodium berghei infection in mice (Mus musculus) at a dose 2.5 mg/kg; assay type: functional
Summary of the method: (§3)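 Run at the Rane Laboratory in mice infected with blood-induced P. berghei, five animals per group. Activity is the increase in mean survival time over untreated infected controls. A compound counts as active when treated-group MST is more than twice the control MST. Cures are mice surviving at 60 days postinfection.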

[7] = system: Mus musculus; test: Suppressive blood schizonticidal antimalarial activity evaluated in the trophozoite-induced Plasmodium berghei infection in mice (Mus musculus) at a dose 10 mg/kg; assay type: functional; summary of the method: as §3
[8] = system: Plasmodium berghei; test: Blood schizonticidal activity in trophozoite-induced Plasmodium berghei infected mice (Mus musculus) at 40 mg/kg; numbers cured; assay type: functional; summary of the method: as §1
[9] = system: Plasmodium cynomolgi; test: Cures in Plasmodium cynomolgi infected Rhesus monkeys (Macaca mulatta) on 10.0 mg/kg/day after 7 days; assay type: functional, organism-based
[10] = system: Mus musculus; test: Suppressive blood schizonticidal antimalarial activity evaluated in the trophozoite-induced Plasmodium berghei infection in mice (Mus musculus) at a dose 5 mg/kg; assay type: functional; parameters: unit not given beside the values; summary of the method: as §3
[11] = system: Plasmodium cynomolgi; test: Cures in Plasmodium cynomolgi infected Rhesus monkeys (Macaca mulatta) on 0.316 mg/kg/day after 7 days; cures 2 of 2; assay type: functional
[12] = system: Mus musculus; test: Suppressive blood schizonticidal antimalarial activity evaluated in the trophozoite-induced Plasmodium berghei infection in mice (Mus musculus) at a dose 320 mg/kg given as no. of toxic deaths; assay type: functional; summary of the method: as §2
[13] = system: Plasmodium berghei; test: Suppressive blood schizonticidal antimalarial activity evaluated in the trophozoite-induced Plasmodium berghei infection in mice (Mus musculus) at a dose 640 mg/kg given as number of toxic deaths; assay type: toxicity, organism-based; parameters: dose 640 mg/kg; details: in vivo; summary of the method: as §2
[14] = system: Plasmodium cynomolgi; test: Cures in Plasmodium cynomolgi infected Rhesus monkeys (Macaca mulatta) on 10.0 mg/kg/day after 7 days; cured 1 of 1; assay type: functional
[15] = system: Mus musculus; test: Suppressive blood schizonticidal antimalarial activity evaluated in the trophozoite-induced Plasmodium berghei infection in mice (Mus musculus) at a dose 160 mg/kg given as no. of cures; assay type: functional; summary of the method: as §1
[16] = system: Mus musculus; test: Suppressive blood schizonticidal antimalarial activity evaluated in the trophozoite-induced Plasmodium berghei infection in mice (Mus musculus) at a dose 320 mg/kg; assay type: functional; summary of the method: as §3
[17] = system: Mus musculus; test: Suppressive blood schizonticidal antimalarial activity evaluated in the trophozoite-induced Plasmodium berghei infection in mice (Mus musculus) at a dose 40 mg/kg; assay type: functional; parameters: unit not given beside the values; summary of the method: as §3
[18] = system: Plasmodium cynomolgi; test: Cures in Plasmodium cynomolgi infected Rhesus monkeys (Macaca mulatta) on 1 mg/kg/day after 7 days; cured 3 of 3; assay type: functional
[19] = system: Plasmodium cynomolgi; test: Cures in Plasmodium cynomolgi infected Rhesus monkeys (Macaca mulatta) on 0.316 mg/kg/day after 7 days; cured 0 of 2; assay type: functional
[20] = system: Plasmodium berghei; test: Blood schizonticidal antimalarial activity in the trophozoite-induced Plasmodium berghei infection in mice (Mus musculus) at 20 mg/kg; assay type: functional; parameters: unit not given beside the values; summary of the method: as §3
[21] = system: Mus musculus; test: Suppressive blood schizonticidal antimalarial activity evaluated in the trophozoite-induced Plasmodium berghei infection in mice (Mus musculus) at a dose 10 mg/kg given as no. of cures; assay type: functional; summary of the method: as §1
[22] = system: Mus musculus; test: Suppressive blood schizonticidal antimalarial activity evaluated in the trophozoite-induced Plasmodium berghei infection in mice (Mus musculus) at a dose 640 mg/kg given as no. of cures; assay type: functional; summary of the method: as §1
[23] = system: Mus musculus; test: Suppressive blood schizonticidal antimalarial activity evaluated in the trophozoite-induced Plasmodium berghei infection in mice (Mus musculus) at a dose 320 mg/kg given as number of cures; assay type: functional; summary of the method: as §1
[24] = system: Plasmodium cynomolgi; test: Cures in Plasmodium cynomolgi infected Rhesus monkeys (Macaca mulatta) on 1 mg/kg/day after 7 days; cured 1 of 1; assay type: functional
[25] = system: Mus musculus; test: Suppressive blood schizonticidal antimalarial activity evaluated in the trophozoite-induced Plasmodium berghei infection in mice (Mus musculus) at a dose 160 mg/kg; assay type: functional; summary of the method: as §3
[26] = system: Mus musculus; test: Suppressive blood schizonticidal antimalarial activity evaluated in the trophozoite-induced Plasmodium berghei infection in mice (Mus musculus) at a dose 80 mg/kg; assay type: functional; parameters: unit not given beside the values; summary of the method: as §3
[27] = system: Plasmodium cynomolgi; test: Cures in Plasmodium cynomolgi infected Rhesus monkeys (Macaca mulatta) on 0.1 mg/kg/day after 7 days; cured 1 of 3; assay type: functional
[28] = system: Mus musculus; test: Suppressive blood schizonticidal antimalarial activity evaluated in the trophozoite-induced Plasmodium berghei infection in mice (Mus musculus) at a dose 80 mg/kg given as no. of toxic deaths; assay type: functional; summary of the method: as §2
[29] = system: Mus musculus; test: Suppressive blood schizonticidal antimalarial activity evaluated in the trophozoite-induced Plasmodium berghei infection in mice (Mus musculus) at a dose 5 mg/kg given as no. of cures; assay type: functional; summary of the method: as §1
[30] = system: Plasmodium cynomolgi; test: Radical curative antimalarial activity against Plasmodium cynomolgi in Rhesus monkeys (Macaca mulatta) at 1 mg/kg/day over 7 days; cured 1 of 2; assay type: functional
[31] = system: Plasmodium cynomolgi; test: Cures in Plasmodium cynomolgi infected Rhesus monkeys (Macaca mulatta) on 0.316 mg/kg/day after 7 days; cured 0 of 1; assay type: functional
[32] = system: Plasmodium cynomolgi; test: Cures in Plasmodium cynomolgi infected Rhesus monkeys (Macaca mulatta) on 0.1 mg/kg/day after 7 days; cured 0 of 1; assay type: functional

In the case of `COc1cc(NC(C)CCCN)c2nccc(C)c2c1OC1CCCC1` (centres undefined), the Cures/no. of animals [1] is reported as 0, the Cures [2] is reported as 1 and the Toxic deaths [3] is reported as 5. The Cures/no. of animals [4] was 2, the Cures [5] was 1 and the “Delta MST” value [6] was 6.1. For the same compound, the “Delta MST” value [7] was 6.9, the Cures [8] was 2 and the Cures/no. of animals [9] was “Toxic”. The “Delta MST” value [10] was 6.9, the Cures/no. of animals [11] was 2 and the Toxic deaths [12] was 5. It also gave a Toxic deaths [13] of 5.

`CCCCCCOc1c(OC)cc(NC(C)CCCN)c2ncccc12` (centres undefined) was tested, and the Cures [2] was 1, the Cures/no. of animals [14] was 1 and the Cures [15] was 1. For the same compound, the “Delta MST” value [16] was 0.1, the “Delta MST” value [17] was 6.5 and the Cures/no. of animals [18] was 3. The Cures/no. of animals [19] was 0, the Toxic deaths [13] was 1 and the “Delta MST” value [20] was 3.7.

For `CCOc1c(OC)cc(NC(C)CCCN)c2ncccc12` (centres undefined), the Toxic deaths [3] was 3, the “Delta MST” value [17] was 0.3 and the Toxic deaths [13] was 5.

`CCCCCCCCCOc1c(OC)cc(NC(C)CCCN)c2nccc(C)c12` (centres undefined) gave a Cures/no. of animals [1] of 0, a Cures [21] of 2 and a Cures [22] of 4. It also gave a Cures [2] of 5, a Cures [15] of 4 and a Cures [5] of 3. The “Delta MST” value [6] was 7.9, the Cures [8] was 5 and the Cures/no. of animals [9] was “Toxic”. For the same compound, the “Delta MST” value [10] was 9.7, the Cures [23] was 4 and the Cures/no. of animals [19] was 0. It also gave a Cures/no. of animals [24] of 1.

With `COc1cc(NC(C)CCCN)c2nc(C)ccc2c1` (centres undefined) the “Delta MST” value [25] was 8.3, the “Delta MST” value [26] was 7.3 and the “Delta MST” value [17] was 5.5. For the same compound, the Toxic deaths [12] was 1, the Toxic deaths [13] was 5 and the “Delta MST” value [20] was 3.1.

Compound `CCCCOCCOc1c(OC)cc(NC(C)CCCN)c2nccc(C)c12` (centres undefined) has a Cures [21] of 3, a Cures/no. of animals [27] of 1 and a Toxic deaths [3] of 3. The Cures [5] was 4, the “Delta MST” value [6] was 3.3 and the Cures [8] was 2. The Cures/no. of animals [9] was “Toxic”, the “Delta MST” value [10] was 4.3 and the Cures/no. of animals [11] was 2. It also gave a Toxic deaths [12] of 4, a Toxic deaths [28] of 4 and a Cures/no. of animals [24] of 1.

For `COc1cc(NC(C)CCCN)c2nccc(C)c2c1OCCCCOc1ccccc1` (centres undefined), the Cures/no. of animals [1] was 0, the Toxic deaths [3] was 5 and the Cures [29] was 1. For the same compound, the Cures [5] was 5, the “Delta MST” value [6] was 8 and the “Delta MST” value [7] was 10.2. The Cures [8] was 5, the Toxic deaths [12] was 5 and the Toxic deaths [28] was 5. For the same compound, the Toxic deaths [13] was 5.

In the case of `COc1cc(NC(C)CCCN)c2ncccc2c1` (centres undefined) [PRIMAQUINE], the Cures/no. of animals [1] is reported as 0, the Toxic deaths [3] is reported as 2 and the “Delta MST” value [26] is reported as 9.4. The “Delta MST” value [17] was 5, the Cures/no. of animals [30] was 1 and the Cures/no. of animals [19] was 0. For the same compound, the Toxic deaths [12] was 5, the Toxic deaths [13] was 5 and the “Delta MST” value [20] was 4.

`CCCCCCCCOc1c(OC)cc(NC(C)CCCN)c2nccc(C)c12` (centres undefined) showed a Cures [21] of 5, a Cures [2] of 5 and a Cures/no. of animals [31] of 0. For the same compound, the Cures [15] was 2, the “Delta MST” value [16] was 0.4 and the Cures [5] was 5. For the same compound, the “Delta MST” value [6] was 7.8, the Cures [8] was 5 and the Cures/no. of animals [9] was “Toxic”. For the same compound, the “Delta MST” value [10] was 12, the Toxic deaths [13] was 2 and the Cures/no. of animals [24] was 1.

In the case of `COc1cc(NC(C)CCCN)c2nccc(C)c2c1OCC1CCCCC1` (centres undefined), the Cures [21] is reported as 1, the Cures [2] is reported as 1 and the Cures/no. of animals [4] is reported as 2. For the same compound, the Cures/no. of animals [14] was 1, the Cures/no. of animals [31] was 0 and the Cures [5] was 4. The “Delta MST” value [6] was 9.2, the Cures [8] was 3 and the “Delta MST” value [10] was 7.8. It also gave a Cures/no. of animals [32] of 0, a Toxic deaths [12] of 4 and a Toxic deaths [13] of 5.
